Active and inactive are the calls of the source. The calls are words filed in the database; no cut-off is given here.

Ten compounds from ChEMBL document CHEMBL1155216, “A direct synthesis of 5,6-dihydroindolo[2,1-a]isoquinolines that exhibit immunosuppressive activity” (Bioorg Med Chem Lett, 2009) can be followed below.

The test system of data set [1] is Splenocyte. Put plainly: Immunosuppressive activity in influenza virus A/PR/8/34-H1N1 infected mouse splenocytes assessed as reduction of IFN-gamma level at 0.5 mg/ml after 48 hrs by ELISA. It is filed as functional, cell-based. The procedure, abridged: (§1)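 Spleen cells from mice taken 7 days after influenza infection; RBCs lysed with ammonium chloride, washed in HBSS, 5 × 10⁶ cells/ml in AIM-V. Restimulated with virus, compounds at 0.5 mg/ml final, triplicate, 37 °C, 5% CO₂. Supernatants collected at 48 h for IL-2 and IFN-γ and at 96 h for IL-10. Sandwich ELISA, TMB readout, four-parameter standard-curve fit.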
(In general: In an ELISA, binding on a coated surface is turned into a signal by an enzyme label.)

The nature of data set [2]: Cytotoxicity against mouse splenocytes assessed as cell viability after 48 hrs by MTS assay. The data set is classed as cell-based. The settings on record: splenocyte. In short, it runs like this: (§2)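 Spleen cells from non-infected mice, no stimulus added, cultured at 5 × 10⁶ cells/ml in AIM-V medium (1.25 × 10⁵ cells/well) with each compound for the stated time at 37 °C, 5% CO₂, humidified. MTS plus phenazine ethosulfate then added and incubated 3 h more. Absorbance read at 490 nm. Viability compared against vehicle control.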

The nature of data set [3]: Cytotoxicity against mouse splenocytes assessed as cell viability after 72 hrs by MTS assay. The data set is classed as cell-based. The settings on record: splenocyte. In short, it runs like this:
as §2
(In general: Formazan colour is commonly taken as a measure of viable cells.)

The test system of data set [4] is Splenocyte. The data set can be described thus: Immunosuppressive activity in influenza virus A/PR/8/34-H1N1 infected mouse splenocytes assessed as reduction of IL-10 level at 0.5 mg/ml after 96 hrs by ELISA. The data set is classed as functional, cell-based. The procedure, abridged:
as §1

Data set [5] in a line: Cytotoxicity against mouse splenocytes assessed as cell viability after 24 hrs by MTS assay. The data set is classed as cell-based. The settings on record: splenocyte. The procedure, abridged:
as §2

Data set [6] has as its system Splenocyte. The data set can be described thus: Immunosuppressive activity in influenza virus A/PR/8/34-H1N1 infected mouse splenocytes assessed as reduction of IL-2 level at 0.5 mg/ml after 48 hrs by ELISA. It is filed as functional, cell-based. The procedure, abridged: as §1

Turning to `COc1cc2c(cc1OC)-c1cc3cc(OC)c(OC)cc3n1CC2`, the outcome in data set [1], in data set [4] and in data set [6] was Active. Moreover, the Activity entry in data set [2], in data set [3] and in data set [5] was “Toxic” each time.

On to `COc1cc2c(cc1OC)-c1cc3ccccc3n1CC2`, for which the result in data set [1], in data set [4] and in data set [6] was Active. Moreover, the Activity result in data set [2], in data set [3] and in data set [5] was “Toxic” in each case.

On to `COc1cc2c(cc1OC)-c1cc3cccc(OC)c3n1CC2`, for which the outcome in data set [1], in data set [4] and in data set [6] was Active.

Turning to `COc1cc2c(cc1OC)-c1cc3ccc(C(F)(F)F)cc3n1CC2`, the result in data set [1], in data set [4] and in data set [6] was Active. Also, the Activity result is recorded as “Non-toxic” in data set [2], “Non-toxic” in data set [3] and “Toxic” in data set [5].

For the compound `c1ccc2c(c1)CCn1c-2cc2ccccc21`, the result in data set [1], in data set [4] and in data set [6] was Active.

Take `COc1cc2cc3n(c2cc1OC)CCc1ccccc1-3`: the result in data set [1], in data set [4] and in data set [6] was Active. The Activity entry in data set [2], in data set [3] and in data set [5] was “Toxic” throughout.

For the compound `COc1cc2c(cc1OC)-c1cc3cc(C(F)(F)F)ccc3n1CC2`, the outcome in data set [1], in data set [4] and in data set [6] was Active. The Activity result in data set [2], in data set [3] and in data set [5] was “Toxic” in each case.

In the case of `FC(F)(F)c1ccc2cc3n(c2c1)CCc1ccccc1-3`, the outcome in data set [1], in data set [4] and in data set [6] was Active. The Activity entry in data set [2] is “Non-toxic”; in data set [3], “Non-toxic”; in data set [5], “Toxic”.

On to `FC(F)(F)c1ccc2c(c1)cc1n2CCc2ccccc2-1`, for which the result in data set [1], in data set [4] and in data set [6] was Active. The Activity result in data set [2], in data set [3] and in data set [5] was “Non-toxic” throughout.

In the case of `COc1cccc2cc3n(c12)CCc1ccccc1-3`, the outcome in data set [1], in data set [4] and in data set [6] was Active. Besides, the Activity result in data set [2], in data set [3] and in data set [5] was “Toxic” throughout.
